Laboratory results published in ChEMBL document CHEMBL2331439 (J Med Chem, 2013).

Experiments:
[1] = target: Glycogen synthase kinase-3 beta (Homo sapiens) (UniProt P49841); assay: Inhibition of recombinant GSK3B (unknown origin) at 5 uM by FRET-based Z'-LYTE assay
In short: (§1)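 Single-point panel screen at 5 μM in duplicate. ATP is at the apparent Km of each kinase, and the Z'-LYTE FRET peptide substrate is used. Each point has two control wells: a protease control for interference with development and a fluorescence control for interference with the FRET read-out. Values above 100% are treated as maximal inhibition and values below 0% as none.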

[2] = target: Mitogen-activated protein kinase 1 (Homo sapiens, UniProt P28482); assay: Inhibition of recombinant MAPK1 (unknown origin) at 5 uM by FRET-based Z'-LYTE assay; in short: as §1
[3] = target: Phosphorylase b kinase gamma catalytic chain, liver/testis isoform (Homo sapiens) (UniProt P15735); assay: Inhibition of recombinant PHKG2 (unknown origin) at 5 uM by FRET-based Z'-LYTE assay; in short: as §1
[4] = target: Phosphatidylinositol 4,5-bisphosphate 3-kinase catalytic subunit gamma isoform (Homo sapiens) (UniProt P48736); assay: Inhibition of recombinant PIK3CG (unknown origin) at 5 uM after 1 hr by FRET-based adapta assay
In short: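 After inhibitor and all reaction components are added, the reaction runs for 1 h. ADP formed by the kinase displaces an antibody-tracer complex, so reduced ADP gives a high TR-FRET signal. Inhibition is calculated against a control.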

[5] = target: Tyrosine-protein kinase BTK (Homo sapiens) (UniProt Q06187); assay: Inhibition of recombinant BTK (unknown origin) at 5 uM by FRET-based Z'-LYTE assay; in short: as §1
[6] = target: Rho-associated protein kinase 1 (Homo sapiens) (UniProt Q13464); assay: Inhibition of recombinant ROCK1 (unknown origin) at 5 uM by FRET-based Z'-LYTE assay
In short: (§2)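 Z'-LYTE FRET peptide (coumarin/fluorescein) phosphorylation was followed by protease development. Wells included a protease control for interference with development and a fluorescence control for interference with the FRET read. Values above 100% or below 0% were treated as maximal or no inhibition.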

[7] = target: Fibroblast growth factor receptor 1 (Homo sapiens) (UniProt P11362); assay: Inhibition of recombinant FGFR1 (unknown origin) at 5 uM by FRET-based Z'-LYTE assay; in short: as §1
[8] = target: Mitogen-activated protein kinase kinase kinase kinase 4 (Homo sapiens) (UniProt O95819); assay: Inhibition of recombinant MAP4K4 (unknown origin) at 5 uM by FRET-based Z'-LYTE assay; in short: as §1
[9] = target: Aurora kinase A (Homo sapiens) (UniProt O14965); assay: Inhibition of recombinant AURKA (unknown origin) at 5 uM by FRET-based Z'-LYTE assay; in short: as §1
[10] = target: Serine/threonine-protein kinase Chk1 (Homo sapiens) (UniProt O14757); assay: Inhibition of recombinant CHEK1 (unknown origin) at 5 uM by FRET-based Z'-LYTE assay; in short: as §1
[11] = target: Protein kinase C beta type (Homo sapiens) (UniProt P05771); assay: Inhibition of recombinant PRKCB1 (unknown origin) at 5 uM by FRET-based Z'-LYTE assay; in short: as §2
[12] = target: Ribosomal protein S6 kinase beta-1 (Homo sapiens, UniProt P23443); assay: Inhibition of recombinant RPS6KB1 (unknown origin) at 5 uM by FRET-based Z'-LYTE assay; in short: as §2
[13] = target: Mitogen-activated protein kinase 14 (Homo sapiens, UniProt Q16539); assay: Inhibition of recombinant MAPK14 (unknown origin) at 5 uM by cascade reaction assay
[14] = target: RAC-alpha serine/threonine-protein kinase (Homo sapiens, UniProt P31749); assay: Inhibition of recombinant AKT1 (unknown origin) at 5 uM by FRET-based Z'-LYTE assay; in short: as §1
[15] = target: Dual specificity mitogen-activated protein kinase kinase 1 (Homo sapiens, UniProt Q02750); assay: Inhibition of recombinant MEK1 (unknown origin) by cascade reaction assay
[16] = target: AMP-activated protein kinase (AMPK) alpha-1/beta-1/gamma-1 (Homo sapiens, UniProt P54619+Q13131+Q9Y478); assay: Inhibition of recombinant AMPK A1/B1/G1 (unknown origin) by FRET-based Z'-LYTE assay; format: protein-complex assay
[17] = target: RAC-beta serine/threonine-protein kinase (Homo sapiens, UniProt P31751); assay: Inhibition of recombinant AKT2 (unknown origin) by FRET-based Z'-LYTE assay
[18] = target: Epidermal growth factor receptor (Homo sapiens) (UniProt P00533); assay: Inhibition of recombinant EGFR (unknown origin) at 5 uM by FRET-based Z'-LYTE assay; in short: as §1
[19] = target: Serine/threonine-protein kinase PLK1 (Homo sapiens) (UniProt P53350); assay: Inhibition of recombinant PLK1 (unknown origin) at 5 uM by FRET-based Z'-LYTE assay; in short: as §1
[20] = target: Serine/threonine-protein kinase mTOR (Homo sapiens) (UniProt P42345); assay: Inhibition of recombinant FRAP1 (unknown origin) at 5 uM by FRET-based Z'-LYTE assay; in short: as §1
[21] = target: Activin receptor type-1B (Homo sapiens) (UniProt P36896); assay: Inhibition of recombinant ACVR1B (unknown origin) at 5 uM by FRET-based Z'-LYTE assay; in short: as §1
[22] = target: Cyclin-dependent kinase 2/cyclin A (Homo sapiens) (UniProt P24941+P20248+P78396); assay: Inhibition of recombinant CDK2/cyclin A (unknown origin) at 5 uM by FRET-based Z'-LYTE assay; format: protein-complex assay; in short: as §1
[23] = target: Mast/stem cell growth factor receptor Kit (Homo sapiens) (UniProt P10721); assay: Inhibition of recombinant KIT (unknown origin) at 5 uM by FRET-based Z'-LYTE assay; in short: as §1
[24] = target: Interleukin-1 receptor-associated kinase 4 (Homo sapiens) (UniProt Q9NWZ3); assay: Inhibition of recombinant IRAK4 (unknown origin) at 5 uM by FRET-based Z'-LYTE assay; in short: as §1
[25] = target: Casein kinase II subunit alpha (Homo sapiens) (UniProt P68400); assay: Inhibition of recombinant CSNK2A1 (unknown origin) at 5 uM by FRET-based Z'-LYTE assay; in short: as §1
[26] = target: cAMP-dependent protein kinase catalytic subunit alpha (Homo sapiens) (UniProt P17612); assay: Inhibition of recombinant PRKACA (unknown origin) at 5 uM by FRET-based Z'-LYTE assay; in short: as §1
[27] = target: Serine/threonine-protein kinase pim-1 (Homo sapiens) (UniProt P11309); assay: Inhibition of recombinant PIM1 (unknown origin) at 5 uM by FRET-based Z'-LYTE assay; in short: as §1
[28] = target: Insulin receptor (Homo sapiens) (UniProt P06213); assay: Inhibition of recombinant INSR (unknown origin) at 5 uM by FRET-based Z'-LYTE assay; in short: as §1
[29] = target: Mitogen-activated protein kinase 8 (Homo sapiens) (UniProt P45983); assay: Inhibition of recombinant MAPK8 (unknown origin) at 5 uM by FRET-based Z'-LYTE assay; in short: as §1
[30] = target: MAP kinase-activated protein kinase 2 (Homo sapiens, UniProt P49137); settings: 5 uM
[31] = target: Vascular endothelial growth factor receptor 2 (Homo sapiens, UniProt P35968); settings: 5 uM

Sequence of Insulin receptor (Homo sapiens) (P06213 28-758 limits assumed): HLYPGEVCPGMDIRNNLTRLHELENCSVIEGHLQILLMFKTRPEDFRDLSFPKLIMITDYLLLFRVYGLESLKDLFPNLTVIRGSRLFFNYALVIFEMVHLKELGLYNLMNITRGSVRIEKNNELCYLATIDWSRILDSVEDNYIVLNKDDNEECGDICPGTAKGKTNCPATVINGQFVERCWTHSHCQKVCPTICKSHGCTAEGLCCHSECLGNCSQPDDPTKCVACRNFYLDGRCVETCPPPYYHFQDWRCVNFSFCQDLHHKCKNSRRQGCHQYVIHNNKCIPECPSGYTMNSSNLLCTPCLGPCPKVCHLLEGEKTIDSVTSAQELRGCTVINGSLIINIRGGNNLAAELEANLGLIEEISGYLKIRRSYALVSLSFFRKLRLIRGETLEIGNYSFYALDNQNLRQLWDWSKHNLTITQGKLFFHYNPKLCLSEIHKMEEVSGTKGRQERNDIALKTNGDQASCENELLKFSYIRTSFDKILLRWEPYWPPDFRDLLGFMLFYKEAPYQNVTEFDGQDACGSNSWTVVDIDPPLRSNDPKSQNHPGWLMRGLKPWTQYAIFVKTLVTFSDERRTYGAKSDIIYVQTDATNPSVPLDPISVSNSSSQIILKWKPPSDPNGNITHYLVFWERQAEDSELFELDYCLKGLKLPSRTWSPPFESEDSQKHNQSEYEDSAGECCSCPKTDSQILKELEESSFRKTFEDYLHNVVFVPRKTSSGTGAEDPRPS
Sequence of Insulin receptor (Homo sapiens) (P06213 763-1382 limits assumed): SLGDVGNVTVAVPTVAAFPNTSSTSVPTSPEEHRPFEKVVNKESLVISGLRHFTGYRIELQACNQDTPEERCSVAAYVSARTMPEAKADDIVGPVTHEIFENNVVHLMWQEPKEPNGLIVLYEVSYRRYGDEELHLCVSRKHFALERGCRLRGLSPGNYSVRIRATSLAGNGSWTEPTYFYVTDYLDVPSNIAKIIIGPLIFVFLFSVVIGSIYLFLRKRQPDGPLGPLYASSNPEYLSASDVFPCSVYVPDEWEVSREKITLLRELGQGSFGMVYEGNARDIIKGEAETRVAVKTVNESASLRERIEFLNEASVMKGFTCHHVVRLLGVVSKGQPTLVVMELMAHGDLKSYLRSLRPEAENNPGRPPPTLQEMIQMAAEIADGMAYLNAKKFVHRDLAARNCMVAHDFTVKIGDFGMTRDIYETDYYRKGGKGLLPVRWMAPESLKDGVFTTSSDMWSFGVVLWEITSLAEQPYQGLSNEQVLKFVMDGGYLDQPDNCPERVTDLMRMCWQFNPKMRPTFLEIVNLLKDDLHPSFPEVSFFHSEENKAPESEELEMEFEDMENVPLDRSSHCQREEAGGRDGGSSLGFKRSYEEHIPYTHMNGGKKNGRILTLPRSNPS
Sequence of Activin receptor type-1B (Homo sapiens) (P36896 whole entry): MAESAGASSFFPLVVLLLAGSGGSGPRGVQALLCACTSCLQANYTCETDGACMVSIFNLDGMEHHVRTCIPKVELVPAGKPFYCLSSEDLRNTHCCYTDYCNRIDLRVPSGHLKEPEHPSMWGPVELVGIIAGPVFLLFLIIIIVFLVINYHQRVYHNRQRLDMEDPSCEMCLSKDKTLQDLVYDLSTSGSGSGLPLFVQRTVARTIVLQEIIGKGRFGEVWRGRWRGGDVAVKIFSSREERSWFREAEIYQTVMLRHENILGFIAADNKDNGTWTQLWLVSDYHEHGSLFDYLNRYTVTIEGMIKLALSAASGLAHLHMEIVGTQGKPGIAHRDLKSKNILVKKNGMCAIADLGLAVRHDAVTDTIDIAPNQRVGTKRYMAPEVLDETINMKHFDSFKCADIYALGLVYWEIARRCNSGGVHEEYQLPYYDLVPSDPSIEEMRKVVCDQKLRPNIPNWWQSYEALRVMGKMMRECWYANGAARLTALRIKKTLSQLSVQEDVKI
Sequence of Tyrosine-protein kinase BTK (Homo sapiens) (Q06187 whole entry): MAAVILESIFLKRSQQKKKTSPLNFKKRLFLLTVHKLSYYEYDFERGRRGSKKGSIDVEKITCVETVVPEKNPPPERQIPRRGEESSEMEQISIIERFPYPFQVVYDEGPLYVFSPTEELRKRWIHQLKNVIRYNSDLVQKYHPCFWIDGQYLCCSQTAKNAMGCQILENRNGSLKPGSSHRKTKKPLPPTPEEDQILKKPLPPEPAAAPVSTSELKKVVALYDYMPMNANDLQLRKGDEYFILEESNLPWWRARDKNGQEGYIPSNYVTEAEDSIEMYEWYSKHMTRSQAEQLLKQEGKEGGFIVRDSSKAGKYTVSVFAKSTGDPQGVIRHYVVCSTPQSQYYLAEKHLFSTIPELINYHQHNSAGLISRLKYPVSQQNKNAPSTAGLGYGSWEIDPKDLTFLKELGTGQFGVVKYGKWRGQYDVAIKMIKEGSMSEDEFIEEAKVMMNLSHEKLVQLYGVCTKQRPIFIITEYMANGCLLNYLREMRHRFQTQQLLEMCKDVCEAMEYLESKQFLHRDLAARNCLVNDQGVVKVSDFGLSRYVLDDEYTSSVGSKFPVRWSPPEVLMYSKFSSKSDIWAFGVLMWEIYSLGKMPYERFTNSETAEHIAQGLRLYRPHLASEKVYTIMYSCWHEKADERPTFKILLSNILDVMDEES
Sequence of Phosphatidylinositol 4,5-bisphosphate 3-kinase catalytic subunit gamma isoform (Homo sapiens) (P48736 whole entry, looked up, canonical isoform): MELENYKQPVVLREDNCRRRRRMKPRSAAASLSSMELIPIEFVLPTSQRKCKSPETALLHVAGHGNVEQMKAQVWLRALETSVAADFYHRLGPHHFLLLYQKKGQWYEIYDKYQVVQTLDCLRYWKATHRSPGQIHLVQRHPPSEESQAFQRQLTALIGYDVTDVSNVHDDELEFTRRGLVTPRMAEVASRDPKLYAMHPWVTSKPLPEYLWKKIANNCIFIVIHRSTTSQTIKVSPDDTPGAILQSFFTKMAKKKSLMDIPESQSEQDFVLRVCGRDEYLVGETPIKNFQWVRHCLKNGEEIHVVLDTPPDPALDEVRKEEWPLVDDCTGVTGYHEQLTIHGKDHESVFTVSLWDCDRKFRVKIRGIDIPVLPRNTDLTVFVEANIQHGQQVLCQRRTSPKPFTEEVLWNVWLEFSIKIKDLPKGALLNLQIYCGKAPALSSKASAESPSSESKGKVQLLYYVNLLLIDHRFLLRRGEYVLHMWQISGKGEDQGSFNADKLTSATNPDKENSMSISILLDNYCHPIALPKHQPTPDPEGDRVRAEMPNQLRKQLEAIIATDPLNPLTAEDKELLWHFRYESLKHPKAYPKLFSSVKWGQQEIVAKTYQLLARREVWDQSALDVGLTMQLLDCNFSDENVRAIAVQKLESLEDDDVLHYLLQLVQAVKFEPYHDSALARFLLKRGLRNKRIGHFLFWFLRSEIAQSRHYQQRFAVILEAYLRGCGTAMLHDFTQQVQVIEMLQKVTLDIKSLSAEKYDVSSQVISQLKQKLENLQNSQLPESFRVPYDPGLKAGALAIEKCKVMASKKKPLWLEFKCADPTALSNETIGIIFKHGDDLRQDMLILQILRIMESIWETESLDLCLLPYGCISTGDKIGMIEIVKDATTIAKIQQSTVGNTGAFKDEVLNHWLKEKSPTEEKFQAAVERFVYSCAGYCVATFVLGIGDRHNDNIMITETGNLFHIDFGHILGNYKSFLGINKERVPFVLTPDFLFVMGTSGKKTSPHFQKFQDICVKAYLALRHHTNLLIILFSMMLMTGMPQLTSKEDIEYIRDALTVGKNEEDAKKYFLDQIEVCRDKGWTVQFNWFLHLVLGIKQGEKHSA
Sequence of Glycogen synthase kinase-3 beta (Homo sapiens) (P49841 whole entry, looked up): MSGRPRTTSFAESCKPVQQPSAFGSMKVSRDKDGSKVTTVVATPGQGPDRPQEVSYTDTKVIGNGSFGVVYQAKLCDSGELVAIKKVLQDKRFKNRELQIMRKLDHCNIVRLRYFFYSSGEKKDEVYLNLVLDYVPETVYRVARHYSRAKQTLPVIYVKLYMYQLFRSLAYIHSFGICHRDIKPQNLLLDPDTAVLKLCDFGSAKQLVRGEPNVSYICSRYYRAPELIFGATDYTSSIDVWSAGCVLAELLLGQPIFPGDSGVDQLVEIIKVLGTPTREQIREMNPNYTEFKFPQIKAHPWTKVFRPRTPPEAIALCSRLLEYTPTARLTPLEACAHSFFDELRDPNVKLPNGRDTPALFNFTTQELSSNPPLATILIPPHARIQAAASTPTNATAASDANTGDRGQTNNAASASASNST
Sequence of Ribosomal protein S6 kinase beta-1 (P23443 whole entry, looked up): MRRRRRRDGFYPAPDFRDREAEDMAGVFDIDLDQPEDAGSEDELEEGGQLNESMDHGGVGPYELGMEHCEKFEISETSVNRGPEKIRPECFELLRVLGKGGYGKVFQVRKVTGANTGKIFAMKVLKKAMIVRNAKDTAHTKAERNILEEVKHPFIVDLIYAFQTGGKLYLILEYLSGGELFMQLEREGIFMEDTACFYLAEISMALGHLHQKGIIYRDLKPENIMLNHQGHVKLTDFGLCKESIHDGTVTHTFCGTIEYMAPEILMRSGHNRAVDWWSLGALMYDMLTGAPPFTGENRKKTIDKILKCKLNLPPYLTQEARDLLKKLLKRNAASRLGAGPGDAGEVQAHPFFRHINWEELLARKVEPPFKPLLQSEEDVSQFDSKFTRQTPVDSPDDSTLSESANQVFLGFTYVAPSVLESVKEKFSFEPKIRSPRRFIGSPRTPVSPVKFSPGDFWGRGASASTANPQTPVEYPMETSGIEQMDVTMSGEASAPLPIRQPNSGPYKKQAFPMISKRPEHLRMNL
Sequence of Aurora kinase A (Homo sapiens) (O14965 whole entry): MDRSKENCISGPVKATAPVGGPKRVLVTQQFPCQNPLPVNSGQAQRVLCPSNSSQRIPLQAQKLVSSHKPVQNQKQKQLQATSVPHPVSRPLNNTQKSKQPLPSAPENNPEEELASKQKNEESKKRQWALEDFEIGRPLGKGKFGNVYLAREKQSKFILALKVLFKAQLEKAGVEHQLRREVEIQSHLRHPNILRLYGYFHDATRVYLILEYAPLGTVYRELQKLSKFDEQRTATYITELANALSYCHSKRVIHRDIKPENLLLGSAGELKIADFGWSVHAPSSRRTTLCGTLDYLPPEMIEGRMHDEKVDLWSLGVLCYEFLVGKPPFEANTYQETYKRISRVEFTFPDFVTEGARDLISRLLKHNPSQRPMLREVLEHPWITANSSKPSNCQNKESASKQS

inhibition [1]: 17%
inhibition [2]: 34%
inhibition [3]: 37%
inhibition [4]: 34%
inhibition [5]: 44%
inhibition [6]: 58%
inhibition [7]: 66%
inhibition [8]: 72%
inhibition [9]: 77%
inhibition [10]: 90%
inhibition [11]: 91%
inhibition [12]: 101%
inhibition [13]: 104%
inhibition [14]: 107%
IC50 [15]: 1.1 µM
IC50 [16]: 1.5 µM
IC50 [17]: 0.02 µM
inhibition [18]: -9%
inhibition [19]: -9%
inhibition [20]: -5%
inhibition [21]: 1%
inhibition [22]: 1%
inhibition [23]: 2%
inhibition [24]: 5%
inhibition [25]: 5%
inhibition [26]: 11%
inhibition [27]: 10%
inhibition [28]: 15%
inhibition [29]: 16%
inhibition [30]: 85%
inhibition [31]: 89%
Compound: O=C1/C(=C/c2ccccn2)CNC/C1=C\c1ccccn1
